Experimental data from ChEMBL document CHEMBL1240355 (2010).
≈ marks a conversion by molar mass, not a printed value. Calls of active or inactive are those of the source. The rule behind the calls is not given here.

Tests used:
Salmonella enteritidis [1] = assay: Antibacterial activity against ciprofloxacin-resistant Salmonella enteritidis 104 harboring gyrA D87Y/S83F mutant, soxR R20H mutant and soxS E52K mutant gene by CLSI method; conditions: Salmonella enterica
Salmonella enteritidis [2] = assay: Antibacterial activity against ciprofloxacin-susceptible Salmonella enteritidis 1A-revertC2 harboring gyrA D87Y/S83F mutant, parC D79N mutant, soxR R133C/R20H mutant, soxS E52K mutant and marA I111N/H115Q mutant gene after 70 passages by CLSI method; format: functional, Salmonella enterica subsp. enterica serovar Enteritidis; conditions: Salmonella enterica
Salmonella enteritidis [3] = assay: Antibacterial activity against ciprofloxacin-susceptibility revert strain of Salmonella enteritidis 104 harboring gyrA D87Y/S83F mutant, parC D79N mutant, soxR E16G/R20H mutant and soxS E52K mutant gene after 20 passages by CLSI method; format: functional, Salmonella enterica subsp. enterica serovar Enteritidis; conditions: Salmonella enterica
Salmonella enteritidis [4] = assay: Antibacterial activity against wild type Salmonella enteritidis 104 harboring gyrA D87Y mutant gene by CLSI method; format: functional, Salmonella enterica subsp. enterica serovar Enteritidis; conditions: Salmonella enterica
Salmonella enteritidis [5] = assay: Antibacterial activity against wild type Salmonella enteritidis 5408 harboring gyrA D87Y mutant gene by CLSI method; format: functional, Salmonella enterica subsp. enterica serovar Enteritidis; conditions: Salmonella enterica
Salmonella enteritidis [6] = assay: Antibacterial activity against ciprofloxacin-resistant Salmonella enteritidis 5408 harboring gyrA D87Y mutant, gyrB E466D mutant, parE V461G mutant and ramR G25A mutant gene after 200 passages by CLSI method; format: functional, Salmonella enterica subsp. enterica serovar Enteritidis; conditions: Salmonella enterica
Salmonella enteritidis [7] = assay: Antibacterial activity against wild type Salmonella enteritidis 5408 harboring gyrA D87Y mutant gene assessed as width of bacterial rods by microscopy; format: functional, Salmonella enterica subsp. enterica serovar Enteritidis
Salmonella enteritidis [8] = assay: Antibacterial activity against ciprofloxacin-resistant Salmonella enteritidis 5408 harboring gyrA D87Y mutant, gyrB E466D mutant, parE V461G mutant and ramR G25A mutant gene assessed as reduction in swim motility after overnight incubation; format: functional, Salmonella enterica subsp. enterica serovar Enteritidis
Procedure, shortened: (§1)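 Swim assay: 1 µl of overnight culture spotted centrally on LB with 0.1% gellan gum, dried 1 h at room temperature, incubated overnight at 30°C. Visible spread measured with a ruler (mm). Reduction expressed relative to the parent strain.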

Salmonella enteritidis [9] = assay: Antibacterial activity against Salmonella enteritidis by CLSI method; conditions: Salmonella enterica
Salmonella enteritidis [10] = assay: Antibacterial activity against ciprofloxacin-susceptible Salmonella enteritidis 1A-revertC2 harboring gyrA D87Y/S83F mutant, parC D79N mutant, soxR R133C/R20H mutant, soxS E52K mutant and marA I111N/H115Q mutant gene after 70 passages after 24 hrs by spectrophotometry; format: functional, organism-based; conditions: Salmonella enterica subsp. enterica serovar Enteritidis
Procedure, shortened: (§2)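 Growth in TSB: colony from TSA (37°C, 18 h) grown overnight in 10 ml TSB, 1 ml into 100 ml TSB, shaken aerobically at 37°C. Absorbance read hourly for 8 h, then at 24 h, by spectrophotometer.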

Salmonella enteritidis [11] = assay: Antibacterial activity against ciprofloxacin-resistant Salmonella enteritidis 104 harboring gyrA D87Y/S83F mutant, soxR R20H mutant and soxS E52K mutant gene after 24 hrs by spectrophotometry; format: functional, organism-based; conditions: Salmonella enterica subsp. enterica serovar Enteritidis
Procedure, shortened: as §2

Salmonella enteritidis [12] = assay: Antibacterial activity against ciprofloxacin-resistant Salmonella enteritidis 104 harboring gyrA D87Y/S83F mutant, soxR R20H mutant and soxS E52K mutant gene assessed as length of bacterial rods by microscopy; format: functional, Salmonella enterica subsp. enterica serovar Enteritidis
Salmonella enteritidis [13] = assay: Antibacterial activity against wild type Salmonella enteritidis 104 harboring gyrA D87Y mutant gene assessed as length of bacterial rods by microscopy; format: functional, Salmonella enterica subsp. enterica serovar Enteritidis
Salmonella enteritidis [14] = assay: Antibacterial activity against wild type Salmonella enteritidis 5408 harboring gyrA D87Y mutant gene assessed as length of bacterial rods by microscopy; format: functional, Salmonella enterica subsp. enterica serovar Enteritidis
Salmonella enteritidis [15] = assay: Antibacterial activity against ciprofloxacin-susceptibility revert strain of Salmonella enteritidis 104 harboring gyrA D87Y/S83F mutant, parC D79N mutant, soxR E16G/R20H mutant and soxS E52K mutant gene after 24 hrs by spectrophotometry; format: functional, organism-based; conditions: Salmonella enterica subsp. enterica serovar Enteritidis
Procedure, shortened: as §2

Salmonella enteritidis [16] = assay: Antibacterial activity against wild type Salmonella enteritidis 5408 harboring gyrA D87Y mutant gene after 24 hrs by spectrophotometry; format: functional, organism-based; conditions: Salmonella enterica subsp. enterica serovar Enteritidis
Procedure, shortened: as §2

Salmonella enteritidis [17] = assay: Antibacterial activity against wild type Salmonella enteritidis 104 harboring gyrA D87Y mutant gene assessed as width of bacterial rods by microscopy; format: functional, Salmonella enterica subsp. enterica serovar Enteritidis
Salmonella enteritidis [18] = assay: Antibacterial activity against ciprofloxacin-resistant Salmonella enteritidis 5408 harboring gyrA D87Y mutant, gyrB E466D mutant, parE V461G mutant and ramR G25A mutant gene assessed as length of bacterial rods by microscopy; format: functional, Salmonella enterica subsp. enterica serovar Enteritidis
Salmonella enteritidis [19] = assay: Antibacterial activity against ciprofloxacin-resistant Salmonella enteritidis 104 harboring gyrA D87Y/S83F mutant, soxR R20H mutant and soxS E52K mutant gene assessed as reduction in swim motility after overnight incubation; format: functional, Salmonella enterica subsp. enterica serovar Enteritidis
Procedure, shortened: as §1

Salmonella enteritidis [20] = assay: Antibacterial activity against ciprofloxacin-susceptibility revert strain of Salmonella enteritidis 104 harboring gyrA D87Y/S83F mutant, parC D79N mutant, soxR E16G/R20H mutant and soxS E52K mutant gene assessed as reduction in swim motility after overnight incubation; format: functional, Salmonella enterica subsp. enterica serovar Enteritidis
Procedure, shortened: as §1

Salmonella enteritidis [21] = assay: Antibacterial activity against ciprofloxacin-susceptibility revert strain of Salmonella enteritidis 104 harboring gyrA D87Y/S83F mutant, parC D79N mutant, soxR E16G/R20H mutant and soxS E52K mutant gene assessed as reduction in swarm motility after overnight incubation; format: functional, Salmonella enterica subsp. enterica serovar Enteritidis
Procedure, shortened: (§3)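 Swarm assay: overnight LB culture pelleted, washed once, concentrated 50-fold. 2 µl spotted on LB with 0.2% gellan gum, incubated overnight at 30°C. Colony spread measured in mm. Reduction expressed relative to the parent strain.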

Salmonella enteritidis [22] = assay: Antibacterial activity against ciprofloxacin-resistant Salmonella enteritidis 5408 harboring gyrA D87Y mutant, gyrB E466D mutant, parE V461G mutant and ramR G25A mutant gene assessed as width of bacterial rods by microscopy; format: functional, Salmonella enterica subsp. enterica serovar Enteritidis
Salmonella enteritidis [23] = assay: Antibacterial activity against ciprofloxacin-resistant Salmonella enteritidis 104 harboring gyrA D87Y/S83F mutant, soxR R20H mutant and soxS E52K mutant gene assessed as reduction in swarm motility after overnight incubation; format: functional, Salmonella enterica subsp. enterica serovar Enteritidis
Procedure, shortened: as §3

Salmonella enteritidis [24] = assay: Antibacterial activity against ciprofloxacin-resistant Salmonella enteritidis 104 harboring gyrA D87Y/S83F mutant, soxR R20H mutant and soxS E52K mutant gene assessed as width of bacterial rods by microscopy; format: functional, Salmonella enterica subsp. enterica serovar Enteritidis
Salmonella enteritidis [25] = assay: Antibacterial activity against wild type Salmonella enteritidis 104 harboring gyrA D87Y mutant gene after 24 hrs by spectrophotometry; format: functional, organism-based; conditions: Salmonella enterica subsp. enterica serovar Enteritidis
Procedure, shortened: as §2

Salmonella enteritidis [26] = assay: Antibacterial activity against ciprofloxacin-resistant Salmonella enteritidis 5408 harboring gyrA D87Y mutant, gyrB E466D mutant, parE V461G mutant and ramR G25A mutant gene assessed as reduction in swarm motility after overnight incubation; format: functional, Salmonella enterica subsp. enterica serovar Enteritidis
Procedure, shortened: as §3

Salmonella enteritidis [27] = assay: Antibacterial activity against ciprofloxacin-resistant Salmonella enteritidis 5408 harboring gyrA D87Y mutant, gyrB E466D mutant, parE V461G mutant and ramR G25A mutant gene after 24 hrs by spectrophotometry; format: functional, organism-based; conditions: Salmonella enterica subsp. enterica serovar Enteritidis
Procedure, shortened: as §2

Salmonella enteritidis [28] = assay: Antibacterial activity against Salmonella enteritidis NCTC 13349 by CLSI method; format: functional, Salmonella enterica subsp. enterica serovar Enteritidis; conditions: Salmonella enterica

Structure (SMILES): CC1(C)S[C@@H]2[C@H](NC(=O)[C@H](N)c3ccccc3)C(=O)N2[C@H]1C(=O)O [AMPICILLIN]
- MIC (Salmonella enteritidis [1]): 16 µg/mL (≈ 45.8 µM)
- MIC (Salmonella enteritidis [2]): 0.5 µg/mL (≈ 1.43 µM)
- MIC (Salmonella enteritidis [3]): 4 µg/mL (≈ 11.4 µM)
- MIC (Salmonella enteritidis [4]): 1 µg/mL (≈ 2.86 µM)
- MIC (Salmonella enteritidis [5]): 1 µg/mL (≈ 2.86 µM)
- MIC (Salmonella enteritidis [6]): 4 µg/mL (≈ 11.4 µM)

Structure (SMILES): O=C(N[C@H](CO)[C@H](O)c1ccc([N+](=O)[O-])cc1)C(Cl)Cl [CHLORAMPHENICOL]
- MIC (Salmonella enteritidis [1]): 128 µg/mL (≈ 396 µM)
- MIC (Salmonella enteritidis [2]): 2 µg/mL (≈ 6.19 µM)
- MIC (Salmonella enteritidis [3]): 8 µg/mL (≈ 24.8 µM)
- MIC (Salmonella enteritidis [4]): 2 µg/mL (≈ 6.19 µM)
- MIC (Salmonella enteritidis [5]): 4 µg/mL (≈ 12.4 µM)
- MIC (Salmonella enteritidis [6]): 16 µg/mL (≈ 49.5 µM)

Structure (SMILES): O=C(O)c1cn(C2CC2)c2cc(N3CCNCC3)c(F)cc2c1=O [CIPROFLOXACIN]
- Activity (Salmonella enteritidis [7]): 0.46 um
- inhibition (INH) (Salmonella enteritidis [8]): 93%
- MIC (Salmonella enteritidis [9]): 0.12 µg/mL (≈ 0.362 µM)
- Activity (Salmonella enteritidis [10]): Active
- Activity (Salmonella enteritidis [11]): inactive
- Activity (Salmonella enteritidis [12]): 1.16 um
- Activity (Salmonella enteritidis [13]): 1.02 um
- Activity (Salmonella enteritidis [14]): 1.1 um
- Activity (Salmonella enteritidis [15]): Active
- Activity (Salmonella enteritidis [16]): Active
- Activity (Salmonella enteritidis [17]): 0.43 um
- Activity (Salmonella enteritidis [18]): 1 um
- inhibition (INH) (Salmonella enteritidis [19]): 66%
- inhibition (INH) (Salmonella enteritidis [20]): 90%
- inhibition (INH) (Salmonella enteritidis [21]): 36%
- Activity (Salmonella enteritidis [22]): 0.51 um
- inhibition (INH) (Salmonella enteritidis [23]): 36%
- Activity (Salmonella enteritidis [24]): 0.45 um
- Activity (Salmonella enteritidis [25]): Active
- inhibition (INH) (Salmonella enteritidis [26]): 46%
- Activity (Salmonella enteritidis [27]): inactive

Structure (SMILES): CCn1cc(C(=O)O)c(=O)c2ccc(C)nc21 [NALIDIXIC ACID]
- MIC (Salmonella enteritidis [1]): > 256 µg/mL
- MIC (Salmonella enteritidis [2]): > 256 µg/mL
- MIC (Salmonella enteritidis [3]): > 256 µg/mL
- MIC (Salmonella enteritidis [4]): > 256 µg/mL
- MIC (Salmonella enteritidis [5]): > 256 µg/mL
- MIC (Salmonella enteritidis [28]): 8 µg/mL (≈ 34.4 µM)
- MIC (Salmonella enteritidis [6]): > 256 µg/mL

Structure (SMILES): CN(C)[C@@H]1C(O)=C(C(N)=O)C(=O)[C@@]2(O)C(O)=C3C(=O)c4c(O)cccc4[C@@](C)(O)[C@H]3C[C@@H]12 [TETRACYCLINE]
- MIC (Salmonella enteritidis [1]): 16 µg/mL (≈ 36 µM)
- MIC (Salmonella enteritidis [2]): 0.5 µg/mL (≈ 1.13 µM)
- MIC (Salmonella enteritidis [3]): 2 µg/mL (≈ 4.5 µM)
- MIC (Salmonella enteritidis [4]): 1 µg/mL (≈ 2.25 µM)
- MIC (Salmonella enteritidis [5]): 1 µg/mL (≈ 2.25 µM)
- MIC (Salmonella enteritidis [6]): 2 µg/mL (≈ 4.5 µM)
